SR-BI DiI-HDL act = activators of SR-BI mediated DiI-HDL uptake, primary screen, ldlA[mSR-BI] CHO cells, DiI fluorescence | 3 h; 100 = double the neutral-control signal | activation, % at 12.5 µM | 320,000 tested, 0.096% active | AID 504775, 2011;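 active = mean replicate activation of at least 60% and every replicate at or above 60%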;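 also: 0% = median plate neutral-control signal and 100% = twice that signal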
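Material – SR-BI-overexpressing, LDLR-lacking CHO cells · Medium – BSA-supplemented, HEPES-buffered Ham's F12, pH 7.4 · Doses – single concentration · Times – compound with DiI-HDL co-incubation, 3 h at 37 °C · Measured by – bottom-read fluorescence, 550/595 nm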
XiGFP reactiv = activators of inactive X chromosome reactivation, primary screen, imaging, XiGFP fibroblasts, GFP high-content imaging, set 2; XiGFP mouse fibroblasts, % GFP-positive cells imaging, 3 d; cells co-treated with 5-aza-dC sensitizer; scaled so ellipticine positive control = 100%; activation, % at 7.58 µM; 360,000 tested, 0.055% active; AID 743238, 2013;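 active = mean normalized replicate activation at least 10% and every replicate at or above 10%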;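 also: 0% = median of on-plate neutral control wells and 100% = ellipticine 6 µM median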
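Assay system: SV40-immortalized XiGFP fibroblast cells, line 68-5-11; buffer or medium: DMEM plus 5-aza-dC sensitizer; compound: one concentration, pinned; timing: compounds 3 days, fix/stain 15 min at room temperature; benchmarks: positive control ellipticine, 6 µM final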
rRNA inh HTS = reduced GFP signal of wild-type E. coli, primary screen, bacterial rRNA inhibitor project, GFP/RFP fluorescence, OD600, single point; E. coli WT GFP vs humanized-ribosome RFP mutants, 24 h; active compounds read low; DMSO median 0, no signal -100; GFP signal change (wild-type ribosome), % (test concentration not listed); 350,000 tested, 1.6% active; AID 720706, 2013;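 active = significant combined selectivity score with lowered wild-type GFP, culture density cut under 30%, mutant RFP and density less affected; inactive = any of these conditions unmet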
SR-BI HDL uptake = inhibitors of SR-BI mediated HDL lipid uptake, primary screen, ldlA[mSR-BI] cells, fluorescence, single point. inhibition, % at 12.5 µM. Scavenger receptor class B member 1 (Mus musculus), Q61009. 320,000 tested, 0.96% active. ldlA[mSR-BI] CHO cells, DiI-HDL uptake fluorescence, 3 h;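 active = mean replicate inhibition of at least 70% and a set share of replicates each scoring 70 or more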;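 also: 0% = median of neutral control wells and 100% = median of positive control wells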
Target sequence (Q61009 whole entry, looked up): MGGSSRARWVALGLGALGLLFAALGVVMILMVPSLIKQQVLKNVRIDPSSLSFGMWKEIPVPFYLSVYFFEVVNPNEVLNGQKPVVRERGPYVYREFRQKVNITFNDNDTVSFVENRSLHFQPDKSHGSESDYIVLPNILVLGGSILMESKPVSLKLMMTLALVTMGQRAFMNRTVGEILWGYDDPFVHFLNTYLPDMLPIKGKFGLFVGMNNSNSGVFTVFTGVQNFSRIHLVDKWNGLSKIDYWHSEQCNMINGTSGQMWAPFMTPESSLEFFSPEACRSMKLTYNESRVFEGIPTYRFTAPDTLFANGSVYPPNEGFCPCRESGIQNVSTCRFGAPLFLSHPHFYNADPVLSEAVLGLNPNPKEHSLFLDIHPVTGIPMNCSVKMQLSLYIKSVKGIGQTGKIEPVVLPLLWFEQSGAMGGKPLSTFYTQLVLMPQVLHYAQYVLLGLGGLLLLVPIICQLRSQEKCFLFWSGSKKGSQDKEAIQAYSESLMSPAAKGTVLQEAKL
PvdQ acylase = P. aeruginosa PvdQ acylase inhibitors, primary screen, biochemical, fluorescence, plate reader and imaging, single point; PvdQ acylase [Pseudomonas aeruginosa LESB58]; purified PvdQ acylase; inhibition, % at 10 µM; 340,000 tested, 0.063% active; AID 488965, 2010; in the data active = inhibition above about 30%, passing the limit was not always enough;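 also: 0% = vehicle neutral wells and 100% = reference inhibitor wells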
dFosB act = activators of delta FosB homodimer, primary screen, biochemical, fluorescence polarization, TAMRA-CDK5 oligo, single point. Protein FosB (Mus musculus), P13346. activation, % at 25 µM. 340,000 tested, 0.99% active. purified delta FosB; percent of positive-control signal above neutral wells. AID 493131, 2011;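 active = mean activation above about 17%, with every replicate also reaching it, limit read from the data, passing the limit was not always enough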
* = called active by the depositor; ! = repeats disagree. Rows were chosen to be rich in hits. Some 2.6% of all compounds tested hit in one or more screens of this group.

Cc1ccc(S(=O)(=O)NC(=O)c2ccc(-c3ccc(C)c4ccccc34)o2)cc1 was read as SR-BI DiI-HDL act 7, XiGFP reactiv 0, rRNA inh HTS -50, SR-BI HDL uptake -7, PvdQ acylase 0 and dFosB act -1.
CCc1c(C)nc2cc(-c3ccc(OC)c(OC)c3)nn2c1NCC1CC1 was read as SR-BI DiI-HDL act -89, SR-BI HDL uptake 89*, PvdQ acylase 4 and dFosB act -2.
Screening CC(C)NC1CCC(Nc2ccnc3cc(Cl)ccc23)CC1 (stereo unspecified) returned SR-BI DiI-HDL act 12, XiGFP reactiv 0, rRNA inh HTS 21, SR-BI HDL uptake -12, PvdQ acylase 2 and dFosB act 17*.
For Cc1ccc2c(c1)sc(C)[n+]2CCCS(=O)(=O)[O-] the results were SR-BI DiI-HDL act 15, XiGFP reactiv 0, rRNA inh HTS 17, SR-BI HDL uptake -15, PvdQ acylase 5 and dFosB act -6.
For COc1cc(NC(=O)c2cccc(Cl)c2)ccc1NC(=O)c1cccs1 the results were SR-BI DiI-HDL act -75, XiGFP reactiv 0, rRNA inh HTS -1, SR-BI HDL uptake 75*, PvdQ acylase -5 and dFosB act -8.
Cc1nn(-c2ccccc2)c(N2CCCCC2)c1/C=N/NC(=O)c1ccncc1 was read as SR-BI DiI-HDL act -87, XiGFP reactiv 0, rRNA inh HTS -10, SR-BI HDL uptake 87*, PvdQ acylase -13 and dFosB act -17.
`Cn1cnc(S(=O)(=O)N2CCCCN3[C@@H](CO)[C@@H](c4ccc(-c5ccccc5)cc4)[C@@H]3C2)c1` gave XiGFP reactiv 0 and rRNA inh HTS 6.
COc1ccc(CC(=O)Nc2ccc(C(=O)NCC(C)C)cc2)cc1 was read as SR-BI DiI-HDL act -6, rRNA inh HTS 10, SR-BI HDL uptake 6, PvdQ acylase 17 and dFosB act 28*.
O=S(=O)(/N=C(/c1ccc(F)cc1)N1CCCCC1)c1ccc(Cl)cc1 was read as SR-BI DiI-HDL act -3, XiGFP reactiv 0, rRNA inh HTS -22*, SR-BI HDL uptake 3, PvdQ acylase -4 and dFosB act -2.
Screening O=C(N/N=C/C(Cl)=C/c1ccccc1)c1ccncc1 returned SR-BI DiI-HDL act 9, XiGFP reactiv 0, rRNA inh HTS 8, SR-BI HDL uptake -9, PvdQ acylase -14 and dFosB act -9.
`Cc1ccc(CN2CCSc3ccc(C(=O)NC4CCN(Cc5ccccc5)CC4)cc32)cc1` gave SR-BI DiI-HDL act -70, XiGFP reactiv 0, rRNA inh HTS 4, SR-BI HDL uptake 70, PvdQ acylase 4 and dFosB act 43*.
Screening CCOC(=O)CCCn1ncn2c(cc3occc32)c1=O returned SR-BI DiI-HDL act 20, SR-BI HDL uptake -20, PvdQ acylase 33* and dFosB act -6.
`COc1ccc(OC)c(NC(=O)c2sc3nc(Cc4ccccc4)cc(C(F)(F)F)c3c2N)c1` gave SR-BI DiI-HDL act -71, SR-BI HDL uptake 71*, PvdQ acylase -14 and dFosB act 8.
C=C1SC(Nc2c(C)cccc2C)=NC12CCCCC2 was read as SR-BI DiI-HDL act -17, XiGFP reactiv 0, rRNA inh HTS -22*, SR-BI HDL uptake 17, PvdQ acylase 15 and dFosB act 4.
CCN(c1ccccc1)S(=O)(=O)c1ccc2c(c1)N(C(C)=O)CCS2 was read as SR-BI DiI-HDL act -11, XiGFP reactiv 0, rRNA inh HTS -26*, SR-BI HDL uptake 11, PvdQ acylase -16 and dFosB act -12.
Cc1nn(-c2ccccc2)c(C)c1C(=O)NCCc1ccccc1 was read as XiGFP reactiv 0, rRNA inh HTS -5, PvdQ acylase 6 and dFosB act -6.
For C[C@@H]1CN([C@@H](C)CO)C(=O)c2cc(NC(=O)c3ccncc3)ccc2O[C@@H](C)CCCCO[C@H]1CN(C)C(=O)Nc1ccccc1 the results were XiGFP reactiv 0 and rRNA inh HTS -1.
Screening COc1cc(OC)cc(-c2c(-c3cccs3)c3cc(-c4ccc5[nH]ccc5c4)ccc3n2C)c1 returned SR-BI DiI-HDL act -80, XiGFP reactiv 0, rRNA inh HTS 8, SR-BI HDL uptake 80*, PvdQ acylase -4 and dFosB act 9.
CC(C)(C)NC(=O)Cn1c(-c2nonc2N)nc2ccccc21 was read as SR-BI DiI-HDL act -1, SR-BI HDL uptake 1, PvdQ acylase -2 and dFosB act -4.
Screening COc1ccc(C(=O)Nc2cccc(NC(=O)c3ccc(OC)c(OC)c3)n2)cc1OC returned SR-BI DiI-HDL act -81, XiGFP reactiv 0, rRNA inh HTS -6, SR-BI HDL uptake 81*, PvdQ acylase -11 and dFosB act -28.
COc1cc(CNCCc2ccccc2)ccc1OCC(N)=O was read as SR-BI DiI-HDL act 64*, XiGFP reactiv 0, SR-BI HDL uptake -64, PvdQ acylase 3 and dFosB act 1.
Screening N#C[C@H]1N[C@H](CO)[C@@H]1c1ccc(C#CC2CCCC2)cc1 returned XiGFP reactiv 0 and rRNA inh HTS 1.
For Cc1ccc(NC(=S)N(CCCN2CCCC2)Cc2cccn2Cc2ccc(Cl)cc2)cc1Cl the results were SR-BI DiI-HDL act 11, XiGFP reactiv 0, rRNA inh HTS -24, SR-BI HDL uptake -11, PvdQ acylase 3 and dFosB act 69*.
S=C1NC[C@H](CC2CCCCC2)N1CCc1cccc2ccccc12 was read as SR-BI DiI-HDL act 26, XiGFP reactiv 0, rRNA inh HTS -10, SR-BI HDL uptake -26, PvdQ acylase -8 and dFosB act -4.
`O=C(N[C@H]1CC[C@@H](CCNC(=O)C2CCCC2)O[C@@H]1CO)c1ccncc1` gave XiGFP reactiv 0 and rRNA inh HTS 0.
CN(C)S(=O)(=O)c1cccc(NC(=O)CSc2nc3ccccc3[nH]2)c1 was read as SR-BI DiI-HDL act -18, XiGFP reactiv 0, rRNA inh HTS -26, SR-BI HDL uptake 18, PvdQ acylase -9 and dFosB act 0.
`Cc1noc(C)c1S(=O)(=O)Nc1ccc2c(c1)C(=O)N([C@H](C)CO)C[C@@H](C)[C@@H](CN(C)C(=O)Nc1ccccc1)O2` gave XiGFP reactiv 0 and rRNA inh HTS 1.
